Measured values as given in ChEMBL document CHEMBL1151833, “Cytotoxic oleanane triterpene saponins from Albizia chinensis” (J Nat Prod, 2009).

What was measured:
HCT-8 = assay: Cytotoxicity against human HCT8 cells after 96 hrs by MTT assay; assay type: functional, cell-based; conditions: HCT-8, 96 h
Outline: (§1)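 Cells kept in RPMI 1640 with 10% FBS, penicillin and streptomycin, at 37 °C in 5% CO2. Seeded at 1.5 × 10^3 cells per well and left 24 h. Compounds added in DMSO, five concentrations over a final 0.01-10 […], each in three parallel wells, for 96 h. MTT (0.2%) added for 4 h, formazan dissolved in DMSO, read at 570 nm. IC50 taken from dose-response curves as 50% loss of optical density versus DMSO control.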

Bel-7402 = assay: Cytotoxicity against human Bel7402 cells after 96 hrs by MTT assay; assay type: functional, cell-based; conditions: Bel-7402, 96 h; outline: as §1
BGC-823 = assay: Cytotoxicity against human BGC823 cells after 96 hrs by MTT assay; assay type: functional, cell-based; conditions: BGC-823, 96 h; outline: as §1
A549 = assay: Cytotoxicity against human A549 cells after 96 hrs by MTT assay; assay type: functional, cell-based; conditions: A549, 96 h; outline: as §1
A2780 = assay: Cytotoxicity against human A2780 cells after 96 hrs by MTT assay; assay type: functional, cell-based; conditions: A2780, 96 h; outline: as §1
[1] = Toxicity in rabbit erythrocytes assessed as hemolytic activity; assay type: cell-based, Oryctolagus cuniculus, Erythrocyte
Outline: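 Rabbit erythrocytes prepared by the Chinese Pharmacopoeia method. Compounds tested at 0.01, 0.05, 0.1, 0.5, 2.5, 10 and 100 µM using a procedure adapted from the literature. Result given as HC50.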

| Structure (SMILES) | IC50 (HCT-8) [nM] | IC50 (Bel-7402) [nM] | IC50 (BGC-823) [nM] | IC50 (A549) [nM] | IC50 (A2780) [nM] | HC50 [1] [nM] |
| --- | --- | --- | --- | --- | --- | --- |
| C=C[C@](C)(CC/C=C(\CO)C(=O)O[C@H]1[C@H](O[C@](C)(C=C)CC/C=C(\C)C(=O)O[C@H]2[C@H](O)[C@@H](O)[C@H](O[C@](C)(C=C)CC/C=C(\CO)C(=O)O[C@H]3C[C@]4(C(=O)O[C@@H]5O[C@H](CO)[C@@H](O)[C@H](O)[C@H]5O[C@@H]5O[C@@H](C)[C@H](O[C@@H]6O[C@@H](CO)[C@H](O)[C@H]6O)[C@@H](O[C@@H]6O[C@H](CO)[C@@H](O)[C@H](O)[C@H]6O)[C@H]5O)[C@H](O)C[C@]5(C)C(=CC[C@@H]6[C@@]7(C)CC[C@H](O[C@@H]8O[C@H](CO[C@@H]9O[C@H](C)[C@H](O)[C@H](O)[C@H]9O[C@@H]9OC[C@@H](O)[C@H](O)[C@H]9O)[C@@H](O)[C@H](O)[C@H]8O)C(C)(C)[C@@H]7CC[C@]65C)[C@@H]4CC3(C)C)O[C@@H]2C)O[C@H](C)[C@@H](O)[C@@H]1O)O[C@@H]1O[C@H](C)[C@@H](O)[C@H](O)[C@H]1O [ALBIZOSIDE A] | 5600 | 2600 | 1600 | 1900 | 1300 | 400 |
| C=C[C@](C)(CC/C=C(\CO)C(=O)O[C@H]1[C@H](O[C@](C)(C=C)CC/C=C(\C)C(=O)O[C@H]2[C@H](O)[C@@H](O)[C@H](O[C@](C)(C=C)CC/C=C(\CO)C(=O)O[C@H]3C[C@]4(C(=O)O[C@@H]5O[C@H](CO)[C@@H](O)[C@H](O)[C@H]5O[C@@H]5O[C@@H](C)[C@H](O[C@@H]6O[C@@H](CO)[C@H](O)[C@H]6O)[C@@H](O[C@@H]6O[C@H](CO)[C@@H](O)[C@H](O)[C@H]6O)[C@H]5O)[C@H](O)C[C@]5(C)C(=CC[C@@H]6[C@@]7(C)CC[C@H](O[C@@H]8O[C@H](CO[C@@H]9O[C@H](C)[C@H](O)[C@H](O)[C@H]9O[C@@H]9OC[C@@H](O)[C@H](O)[C@H]9O)[C@@H](O)[C@H](O)[C@H]8O[C@@H]8O[C@H](CO)[C@@H](O)[C@H](O)[C@H]8O)C(C)(C)[C@@H]7CC[C@]65C)[C@@H]4CC3(C)C)O[C@@H]2C)O[C@H](C)[C@@H](O)[C@@H]1O)O[C@@H]1O[C@H](C)[C@@H](O)[C@H](O)[C@H]1O [ALBIZOSIDE B] | 1300 | 1300 | 3800 | 300 | 1200 | 700 |
| C=C[C@](C)(CC/C=C(\C)C(=O)O[C@H]1[C@H](O)[C@@H](O)[C@H](O[C@](C)(C=C)CC/C=C(\CO)C(=O)O[C@H]2C[C@]3(C(=O)O[C@@H]4O[C@H](CO)[C@@H](O)[C@H](O)[C@H]4O[C@@H]4O[C@@H](C)[C@H](O[C@@H]5O[C@@H](CO)[C@H](O)[C@H]5O)[C@@H](O[C@@H]5O[C@H](CO)[C@@H](O)[C@H](O)[C@H]5O)[C@H]4O)[C@H](O)C[C@]4(C)C(=CC[C@@H]5[C@@]6(C)CC[C@H](O[C@@H]7O[C@H](CO[C@@H]8OC[C@H](O)[C@H](O)[C@H]8O[C@@H]8OC[C@@H](O)[C@H](O)[C@H]8O)[C@@H](O)[C@H](O)[C@H]7O[C@@H]7O[C@H](CO)[C@@H](O)[C@H](O)[C@H]7O)C(C)(C)[C@@H]6CC[C@]54C)[C@@H]3CC2(C)C)O[C@@H]1C)O[C@@H]1O[C@H](C)[C@@H](O)[C@H](O)[C@H]1O [ALBIZOSIDE C] | 400 | 400 | 1700 | 10 | 300 | 700 |
| CC[C@@]1(O)C(=O)OCc2c1cc1n(c2=O)Cc2cc3ccccc3nc2-1 [CAMPTOTHECIN] |  |  |  |  | 300 |  |
| C=C[C@](C)(CC/C=C(\CO)C(=O)O[C@H]1C[C@]2(C(=O)O[C@@H]3O[C@H](CO)[C@@H](O)[C@H](O)[C@H]3O[C@@H]3O[C@@H](C)[C@H](O[C@@H]4O[C@@H](CO)[C@H](O)[C@H]4O)[C@@H](O[C@@H]4O[C@H](CO)[C@@H](O)[C@H](O)[C@H]4O)[C@H]3O)[C@H](O)C[C@]3(C)C(=CC[C@@H]4[C@@]5(C)CC[C@H](O[C@@H]6O[C@H](CO[C@@H]7O[C@H](C)[C@H](O)[C@H](O)[C@H]7O[C@@H]7OC[C@@H](O)[C@H](O)[C@H]7O)[C@@H](O)[C@H](O)[C@H]6O)C(C)(C)[C@@H]5CC[C@]43C)[C@@H]2CC1(C)C)O[C@@H]1O[C@H](C)[C@@H](O)[C@H](O)[C@H]1O [PROSAPOGENIN 10] | > 10000 | > 10000 | > 10000 | > 10000 | > 10000 | 128000 |
